High-throughput results as filed in PubChem BioAssay.
PGC1a acetyl inh: inhibitors of PGC1a acetylation signal, primary screen, cell-based, U2OS, AlphaScreen, inhibitor mode. AlphaScreen anti-acetyl-lysine; with virally co-expressed GCN5 acetyltransferase. AID 651687, 2012. hit rate 0.17% among 350,000. inhibition, % at 15.6 µM;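 active = every replicate shows inhibition of at least 40%; inconclusive = mean inhibition at least 40% but some replicate below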
rRNA inh HTS: reduced GFP signal of wild-type E. coli, primary screen, bacterial rRNA inhibitor project, GFP/RFP fluorescence, OD600, single point | E. coli WT GFP vs humanized-ribosome RFP mutants, 24 h; stronger effect = lower value; DMSO median 0, no signal -100 | GFP signal change (wild-type ribosome), % (test concentration not listed) | hit rate 1.6% among 350,000 | AID 720706, 2013;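 active = significant combined selectivity score with lowered wild-type GFP, culture density cut under 30%, mutant RFP and density less affected; inactive = any of these conditions unmet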
Cneo AK release: Cryptococcus neoformans cell lysis inducers, primary screen, AK release luminescence, single concentration | C. neoformans lysis, adenylate kinase release luminescence, 4 h; normalised: neutral wells 0, clomiphene wells 100 | lysis activity, % at 15 µM | hit rate 0.2% among 360,000 | AID 651654, 2012;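 active = mean lysis activity across replicates of at least 80%, whatever share of replicates individually reach that level; inactive = mean lysis activity below 80%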
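Assay system: C. neoformans cells. Amount: yeast cell density of 5 × 10^6 cells/mL. Technique: AK luminescence. Buffer or medium: YPD. Times: static 4 h at 37 °C with compound, 1 h detection. Dosing: single-point compound dose. Read-out: lysis from increased AK signal.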
FGF22 binding: binders of human FGF22 protein, primary screen, FGF22 synaptogenesis inhibitor project, biophysical, thermal shift, single point; Fibroblast growth factor 22 (Homo sapiens), Q9HCT0; recombinant FGF22 thermal shift, SYPRO orange fluorescence; percent of sucrose octasulfate shift, DMSO zero; activity (Tm shift, normalised), % at 9.99 µM; hit rate 1.5% among 340,000; AID 651658, 2012;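 active = mean Tm shift, scaled 0 neutral to 100 positive control, at about 1.3% or above, every replicate too, limit read from the data; inconclusive = no clear call, values can overlap the other calls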
Target sequence (Q9HCT0 whole entry, looked up): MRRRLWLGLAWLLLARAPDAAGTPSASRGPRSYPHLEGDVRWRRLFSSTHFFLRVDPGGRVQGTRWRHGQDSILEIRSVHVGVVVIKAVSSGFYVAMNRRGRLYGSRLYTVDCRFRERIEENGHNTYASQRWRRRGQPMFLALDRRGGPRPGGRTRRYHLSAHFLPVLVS
Vif inh: HIV Vif self-association inhibitors, primary screen, imaging, HEK293T, single point | HEK293T cells, Vif self-association by quenched fluorescence, 24 h | inhibition, % at 7.49 µM | hit rate 0.35% among 340,000 | AID 602346, 2012; in the data active = inhibition above about 50%, passing the limit was not always enough; inconclusive = no clear call, values can overlap the other calls; inactive = below about 31%
PglD DTNB: C. jejuni PglD acetyltransferase inhibitors, primary screen, biochemical, DTNB colorimetric, single point; hit rate 0.098% among 360,000; inhibition, % at 12.5 µM; purified PglD enzyme, DTNB colorimetric CoA detection; UDP-N-acetylbacillosamine N-acetyltransferase PglD (Campylobacter jejuni); in the data active = inhibition above about 16%, passing the limit was not always enough; inconclusive = no clear call, values can overlap the other calls
Of the large screens only hits and unclear results are named; the others gave an inactive call. Compounds with a hit are over-represented: about 2.9% of the library has one in this group of screens.

C[C@H]1CN(C)C(=O)c2cc(N)ccc2O[C@H]1CN(C)S(C)(=O)=O	none (no result: PGC1a acetyl inh, Cneo AK release, FGF22 binding, Vif inh, PglD DTNB)
Cc1ccc(-n2nc(C(=O)NN)c(C)c(C#N)c2=O)cc1Cl	none (no result: PGC1a acetyl inh, Vif inh)
CO[C@H]1CN(C)C(=O)c2ccc(NS(=O)(=O)c3ccc(Cl)cc3)cc2OC[C@H](C)NC[C@@H]1C	none (no result: Cneo AK release, Vif inh, PglD DTNB)
CCCNC(=O)C[C@@H]1CC[C@@H]2[C@@H](COc3ccc(NC(=O)CCC)cc3C(=O)N2C)O1	Cneo AK release 104.8 (no result: Vif inh)
COc1ccc(/C=N\NC(=O)c2ccccc2F)cc1COc1ccc(F)cc1F	none
O=C(Cc1ccc(Cl)cc1Cl)Nc1ccncc1	rRNA inh HTS -25 (no result: PGC1a acetyl inh)
COc1ccc(NC(=O)CN2CCN(c3ccccc3C)CC2)cc1	rRNA inh HTS -31
CC(C)CN1CCN(Cc2ccc3ncccc3c2)CC1CCO (configuration not stated)	FGF22 binding 43.8 (no result: rRNA inh HTS)
Cc1ccc(NC(=O)CC(NCC2CCCO2)C(=O)O)cc1C (configuration not stated)	FGF22 binding 43
NC1=C(Br)C(=O)c2ncccc2C1=O	PGC1a acetyl inh 87.1 (no result: Cneo AK release, PglD DTNB)
O=C(CSC(=S)N1CCCC1)c1cc(Br)cc(Br)c1O	rRNA inh HTS -30.1, FGF22 binding 45.6 (no result: PGC1a acetyl inh, Cneo AK release, Vif inh, PglD DTNB)
CC(C)CC#Cc1cnc2c(c1)C(=O)N([C@H](C)CO)C[C@H](C)[C@H](CN(C)C(=O)c1cccnc1)O2	Cneo AK release 81.8 (no result: Vif inh)
C[C@@H](NC(=O)[C@H]1[C@H](CO)[C@H]2Cn3c(cccc3=O)[C@@H]1N2C(=O)C1CC1)c1ccccc1	none (no result: PGC1a acetyl inh, Vif inh)
C[C@@H]1CN([C@@H](C)CO)C(=O)c2cc(NC(=O)Nc3cccc4ccccc34)ccc2O[C@@H](C)CCCCO[C@H]1CN(C)C(=O)Nc1cccc2ccccc12	none (no result: Vif inh)
O=C(CCc1nnc(C2(c3ccc(Cl)cc3)CCC2)o1)NC1CC1	FGF22 binding 44 (no result: Cneo AK release, PglD DTNB)
COc1ccc(NC(=O)Nc2ccc3c(c2)C(=O)N([C@H](C)CO)C[C@@H](C)[C@H](CN(C)C(=O)NC2CCCCC2)OCCCC[C@H](C)O3)cc1	FGF22 binding 14.7 (no result: Vif inh)
O=C(CC(c1ccccc1)(c1ccccc1)c1ccccc1)N[C@@H](Cc1ccccc1)C(=O)O	none
Cc1noc(C)c1NC(=O)Nc1ccc2c(c1)C(=O)N([C@H](C)CO)C[C@@H](C)[C@@H](CN(C)Cc1ccncc1)O2	none (no result: Vif inh)
CC(C)NC(=O)N[C@H]1CC[C@H](CCNC(=O)C2CC2)O[C@H]1CO	none (no result: Vif inh)
C=CCNC(=S)N1CCc2c([nH]c3ccccc23)C1C (configuration not stated)	rRNA inh HTS -33.4 (no result: PGC1a acetyl inh)
O=C1c2ccccc2NC(c2cccc(F)c2)N1Cc1ccccc1 (configuration not stated)	none
O=C(C[C@@H]1C[C@@H]2c3cc(NC(=O)C4CCC4)ccc3O[C@@H]2[C@H](CO)O1)NCCc1ccccc1	none (no result: Vif inh)
Cc1cc2ccccc2nc1-c1ccccc1F	rRNA inh HTS -16 (no result: PGC1a acetyl inh, Cneo AK release, PglD DTNB)
CC(C)(C)NC(=O)CSc1nc(N)c(NC(=O)c2ccccc2F)c(=O)[nH]1	FGF22 binding 44 (no result: PGC1a acetyl inh, rRNA inh HTS)
COc1ccccc1C(=O)NC(=O)CSc1cccc[n+]1[O-]	FGF22 binding 43.6 (no result: Cneo AK release, PglD DTNB)
Cc1cc(C(=O)Nc2nc(-c3ccccn3)cs2)ccc1[N+](=O)[O-]	rRNA inh HTS -29.2 (no result: Cneo AK release, PglD DTNB)
COCC(=O)N(C)C[C@@H]1Oc2cc(C3=CCCC3)ccc2S(=O)(=O)N([C@@H](C)CO)C[C@@H]1C	none (no result: Vif inh)
COc1cccc([C@@H]2CC=C(C(=O)O)[C@H](c3cccc(Cl)c3)N2S(=O)(=O)c2ccc(C)cc2)c1	rRNA inh HTS -32 (no result: PGC1a acetyl inh, Vif inh)
Cc1nn2c(COc3ccc(NC(=O)c4ccccc4Cl)cc3)nnc2c2ccccc12	Vif inh 99 (no result: rRNA inh HTS, FGF22 binding)
CCOC(=O)CSc1ncnc2c1nnn2-c1ccc(F)cc1	none (no result: rRNA inh HTS, FGF22 binding)
O=C(Nc1ccccc1)[C@H]1[C@H](CO)[C@H]2Cn3c(cccc3=O)[C@H]2N1CC1CCOCC1	none (no result: PGC1a acetyl inh, Cneo AK release, FGF22 binding, Vif inh, PglD DTNB)
CCN(CC(=O)NCc1ccc(F)cc1)C(=O)c1ccc(C(=O)c2ccccc2)cc1	none (no result: PGC1a acetyl inh)
CN(C)c1nn2c(-c3ccccc3)nnc2o1	FGF22 binding 43 (no result: PglD DTNB)
O=C(Nc1ccccc1)OCCN1CCN(Cc2ccccc2)CCC1=O	none
COCc1cc(C)nc(SCc2nc3ccccc3c(=O)[nH]2)c1C#N	FGF22 binding 43.1 (no result: Cneo AK release, PglD DTNB)
O=C(O)CSc1ncnc2c1oc1ccccc12	none (no result: rRNA inh HTS, FGF22 binding)
CCC(=O)N1[C@H](CN(C)C(C)=O)[C@H](c2ccc(C3=CCCCC3)cc2)[C@@H]1CO	none (no result: PGC1a acetyl inh, Cneo AK release, FGF22 binding, Vif inh, PglD DTNB)
C[C@@H]1CCCCO[C@@H](CN(C)C(=O)NC2CCCCC2)[C@@H](C)CN([C@@H](C)CO)C(=O)c2cc(NC(=O)c3ccccc3)ccc2O1	none (no result: Cneo AK release, Vif inh, PglD DTNB)
O=C(NCc1nnc(SCC(=O)N2CCCc3ccccc32)o1)c1ccco1	none (no result: Cneo AK release, PglD DTNB)
O=c1nc(N/N=C/c2ccccn2)cn[nH]1	FGF22 binding 44 (no result: PGC1a acetyl inh, Cneo AK release, PglD DTNB)
Cn1c(N)c(C(=O)COC(=O)CSc2ccccc2)c(=O)n(C)c1=O	rRNA inh HTS -18 (no result: PGC1a acetyl inh, Cneo AK release, PglD DTNB)
CC(=O)c1cccc(NS(=O)(=O)c2ccc(C(=O)Nc3ccccc3)cc2)c1	none
O=C(COc1ccc(Cl)cc1)NCc1nnc(SCC(=O)N2CCCCCC2)o1	FGF22 binding 43 (no result: PGC1a acetyl inh)
COc1ccc2c3c(n(C)c2c1)[C@H](CO)N(C(C)=O)CC31CCN(C(=O)C2CC2)CC1	none (no result: PGC1a acetyl inh, Cneo AK release, Vif inh, PglD DTNB)
C[C@@H]1CN([C@@H](C)CO)S(=O)(=O)c2ccc(-c3cccc(C(=O)N(C)C)c3)cc2O[C@H]1CN(C)C(=O)Cc1ccccn1	none (no result: Vif inh)
COc1ccc2c3c(n(C)c2c1)[C@@H](CO)N(C(=O)NC(C)C)CC31CN(Cc2nccs2)C1	none (no result: Cneo AK release, Vif inh, PglD DTNB)
Cc1ccc(-c2cc(C(=O)Nc3c(C)n(C)n(-c4ccccc4)c3=O)[nH]n2)c(O)c1C	rRNA inh HTS -20 (no result: Cneo AK release, PglD DTNB)
CCOc1ccc(NC(=O)CN(C)C(=O)C2CC(=O)N(CCc3ccc(OC)c(OC)c3)C2)cc1OCC (configuration not stated)	FGF22 binding 6.3 (no result: PGC1a acetyl inh)
Cc1ccc(S(=O)(=O)Nc2ccc3c(c2)C(=O)N([C@H](C)CO)C[C@@H](C)[C@@H](CN(C)Cc2ccccc2)OCCCC[C@@H](C)O3)cc1	none (no result: Vif inh)
C[C@@H]1CCCCO[C@@H](CN(C)C(=O)Nc2cccc3ccccc23)[C@@H](C)CN([C@H](C)CO)C(=O)c2cc(NC(=O)Nc3cccc4ccccc34)ccc2O1	none (no result: Vif inh)
O=C(Nc1ccc(S(=O)(=O)N2CCOCC2)cc1)c1cc(-c2cc(Cl)ccc2O)n[nH]1	rRNA inh HTS -38 (no result: Cneo AK release, PglD DTNB)
COc1ccc2c3c(n(C)c2c1)[C@H](CO)N(C(C)=O)CC31CN(S(=O)(=O)c2ccccc2)C1	none (no result: Cneo AK release, Vif inh, PglD DTNB)
C/C=C/c1cnc2c(c1)C(=O)N([C@H](C)CO)C[C@H](C)[C@@H](CN(C)C(=O)C1CC1)O2	none (no result: Cneo AK release, FGF22 binding, Vif inh, PglD DTNB)
c1ccc(CN2CCN(C(c3ccccc3)c3ccccc3)CC2)cc1	rRNA inh HTS -24
